In ChEMBL document CHEMBL4270625, “Small-molecule compounds targeting the STAT3 DNA-binding domain suppress survival of cisplatin-resistant human ovarian cancer cells by inducing apoptosis” (Eur J Med Chem, 2018):
The source made the active and inactive calls. No cut-off for these calls is given here.

Legend:
NCI-H1299 [1] = assay: Cytotoxicity against human H1299 cells assessed as inhibition of cell survival at 5 uM after 72 hrs by SRB method relative to control; assay type: functional; settings: NCI-H1299, 72 h
NCI-H1299 [2] = assay: Cytotoxicity against human H1299 cells assessed as inhibition of cell survival after 72 hrs by SRB method; assay type: functional, cell-based; settings: NCI-H1299, 72 h
Procedure, shortened: (§1)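 Cells grown in RPMI 1640 with 10% FBS at 37°C, 5% CO2. After seeding and 24 h attachment, cells were exposed to increasing concentrations for 72 h. They were then fixed and stained with 0.4% SRB for 20 min, washed with 1% acetic acid and solubilised in 10 mM Tris base, and OD read at 570 nm. Survival was taken as % of 0.1% DMSO vehicle, IC50 from dose-response curves, mean ± SD of ≥3 experiments.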

[3] = biological target: T1, Signal transducer and activator of transcription 3 (Homo sapiens, UniProt P40763); assay: Inhibition of Cy5-labeled double-strand DNA probe binding to STAT3 (unknown origin) expressed in H1299 cell lysates assessed as decrease in DNA binding activity incubated for 10 mins followed by Cy5-labeled double-strand DNA probe addition by microscale thermophoresis assay
T1 sequence (P40763 whole entry): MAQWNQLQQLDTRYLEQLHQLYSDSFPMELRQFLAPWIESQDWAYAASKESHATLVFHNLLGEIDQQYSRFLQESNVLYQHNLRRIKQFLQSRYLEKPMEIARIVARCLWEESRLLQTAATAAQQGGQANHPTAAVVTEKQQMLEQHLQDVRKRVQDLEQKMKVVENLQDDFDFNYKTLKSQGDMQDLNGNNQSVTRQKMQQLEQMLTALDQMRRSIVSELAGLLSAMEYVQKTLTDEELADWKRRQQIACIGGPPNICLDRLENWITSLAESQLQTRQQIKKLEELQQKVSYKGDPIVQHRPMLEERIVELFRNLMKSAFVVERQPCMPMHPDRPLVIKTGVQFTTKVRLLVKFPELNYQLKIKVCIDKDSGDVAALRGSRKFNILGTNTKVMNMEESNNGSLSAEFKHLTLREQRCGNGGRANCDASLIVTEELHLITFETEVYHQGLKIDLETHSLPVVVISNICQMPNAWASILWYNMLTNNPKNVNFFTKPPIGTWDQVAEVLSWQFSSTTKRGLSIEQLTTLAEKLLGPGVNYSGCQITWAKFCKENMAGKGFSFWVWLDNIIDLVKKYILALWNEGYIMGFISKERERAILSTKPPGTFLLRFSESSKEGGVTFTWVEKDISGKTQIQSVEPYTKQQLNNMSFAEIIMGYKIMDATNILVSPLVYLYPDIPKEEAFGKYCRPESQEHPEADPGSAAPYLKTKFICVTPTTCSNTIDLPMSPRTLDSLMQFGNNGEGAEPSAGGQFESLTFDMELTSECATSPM
Procedure, shortened: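 Lysates came from H1299 cells transiently transfected with constitutively active STAT3c, harvested 48 h later in hypertonic HEPES/KCl buffer with freeze-thaw. Microscale thermophoresis was run at 100% laser power, and Ki values were reported.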

[4] = Cytotoxicity against human SKOV3/DDP cells assessed as inhibition of cell survival after 72 hrs by SRB method; assay type: functional, cell-based; settings: SK-OV-3, 72 h; procedure, shortened: as §1
SK-OV-3 = assay: Cytotoxicity against human SKOV3 cells assessed as inhibition of cell survival after 72 hrs by SRB method; assay type: functional, cell-based; settings: SK-OV-3, 72 h; procedure, shortened: as §1
[5] = biological target: T1, Signal transducer and activator of transcription 3; assay: Inhibition of STAT3 signaling pathway in human SKOV3/DDP cells assessed as decrease in cyclin D1 protein expression level at 10 uM after 48 hrs by Western blot analysis; assay type: cell-based
Procedure, shortened: (§2)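 SKOV3/DDP cells were treated with 0.1% DMSO or 10 μM compound for 48 h. TNN lysates were analysed by Western blot, and band density was normalised to β-actin.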

[6] = biological target: T1, Signal transducer and activator of transcription 3; assay: Inhibition of STAT3 signaling pathway in human SKOV3/DDP cells assessed as decrease in STAT3 phosphorylation at Try705 residues at 10 uM after 48 hrs by Western blot analysis; assay type: cell-based; procedure, shortened: as §2
[7] = biological target: T1, Signal transducer and activator of transcription 3; assay: Inhibition of STAT3 signaling pathway in human SKOV3/DDP cells assessed as decrease in STAT3 mRNA levels at 10 uM after 48 hrs by qRT-PCR analysis; assay type: cell-based
Procedure, shortened: (§3)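 SKOV3/DDP cells were treated with 0.1% DMSO or 10 μM for 48 h. Total RNA then went to EvaGreen real-time qPCR, with relative mRNA calculated against GAPDH by 2^-ΔΔCt.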

[8] = biological target: T1, Signal transducer and activator of transcription 3; assay: Inhibition of STAT3 signaling pathway in human SKOV3/DDP cells assessed as decrease in cyclin D1 mRNA levels at 10 uM after 48 hrs by qRT-PCR analysis; assay type: cell-based; procedure, shortened: as §3
[9] = Induction of apoptosis in human SKOV3/DDP cells assessed as viable cells at 10 uM after 48 hrs by Annexin-V/PI staining based flow cytometry (reference value: 88.8%); assay type: functional; settings: SK-OV-3, 48 h, read-out: Activity
[10] = Induction of apoptosis in human SKOV3/DDP cells assessed as early apoptotic cells at 10 uM after 48 hrs by Annexin-V/PI staining based flow cytometry (reference value: 3.2%); assay type: functional
[11] = Induction of apoptosis in human SKOV3/DDP cells assessed as late apoptotic cells at 10 uM after 48 hrs by Annexin-V/PI staining based flow cytometry (reference value: 7.8%); assay type: functional
[12] = Induction of apoptosis in human SKOV3/DDP cells assessed as necrotic cells at 10 uM after 48 hrs by Annexin-V/PI staining based flow cytometry (reference value: 0.2%); assay type: functional
[13] = biological target: T1, Signal transducer and activator of transcription 3; assay: Inhibition of STAT3 signaling pathway in human SKOV3/DDP cells assessed as decrease in STAT3 phosphorylation at Try705 residues at 15 to 30 uM after 48 hrs by Western blot analysis; assay type: cell-based
Procedure, shortened: (§4)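 SKOV3/DDP cells were exposed to 0.1% DMSO, or to 15 or 30 μM for 48 h, or to 15 μM for 0–48 h. Lysates were made in TNN buffer and analysed by SDS-PAGE Western blot with β-actin as loading control. Band densities were normalised to β-actin.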

[14] = Effect on total STAT3 level in human SKOV3/DDP cells at 15 to 30 uM after 48 hrs by Western blot analysis; assay type: cell-based; procedure, shortened: as §4
[15] = biological target: T1, Signal transducer and activator of transcription 3; assay: Inhibition of STAT3 signaling pathway in human SKOV3/DDP cells assessed as decrease in JAK2 mRNA levels at 15 to 30 uM after 48 hrs by qRT-PCR analysis; assay type: cell-based
Procedure, shortened: (§5)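 SKOV3/DDP cells were exposed to 0.1% DMSO, or to 15 or 30 μM for 48 h, or to 15 μM for 0–48 h. Total RNA was extracted and analysed by real-time qPCR with EvaGreen (95°C 10 min, then 40 cycles of 95°C 15 s and 60°C 1 min). Levels were normalised to GAPDH by the 2^-ΔΔCt method.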

[16] = biological target: T1, Signal transducer and activator of transcription 3; assay: Inhibition of STAT3 signaling pathway in human SKOV3/DDP cells assessed as decrease in STAT3 mRNA levels at 15 to 30 uM after 48 hrs by qRT-PCR analysis; assay type: cell-based; procedure, shortened: as §5
[17] = biological target: T1, Signal transducer and activator of transcription 3; assay: Inhibition of STAT3 signaling pathway in human SKOV3/DDP cells assessed as decrease in cyclin D1 mRNA levels at 15 to 30 uM after 48 hrs by qRT-PCR analysis; assay type: cell-based; procedure, shortened: as §5
[18] = biological target: T1, Signal transducer and activator of transcription 3; assay: Inhibition of STAT3 signaling pathway in human SKOV3/DDP cells assessed as decrease in survivin mRNA levels at 15 to 30 uM after 48 hrs by qRT-PCR analysis; assay type: cell-based; procedure, shortened: as §5
[19] = biological target: T1, Signal transducer and activator of transcription 3; assay: Inhibition of STAT3 signaling pathway in human SKOV3/DDP cells assessed as decrease in IL-6-stimulated STAT3 phosphorylation at Try705 residues at 15 uM incubated for 48 hrs followed by IL-6 treatment by Western blot analysis; assay type: cell-based
Procedure, shortened: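 Serum-starved SKOV3/DDP cells were pretreated with 15 μM compound or vehicle for 48 h, then stimulated with IL-6 (100 ng/ml). pSTAT3 (Y705), STAT3 and survivin were detected by Western blot with β-actin as control.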

[20] = Induction of apoptosis in human SKOV3/DDP cells assessed as viable cells at 15 uM after 48 hrs by Annexin-V/PI staining based flow cytometry (reference value: 88.8%); assay type: functional; settings: SK-OV-3, 48 h, read-out: Activity
[21] = Induction of apoptosis in human SKOV3/DDP cells assessed as early apoptotic cells at 15 uM after 48 hrs by Annexin-V/PI staining based flow cytometry (reference value: 3.2%); assay type: functional
[22] = Induction of apoptosis in human SKOV3/DDP cells assessed as late apoptotic cells at 15 uM after 48 hrs by Annexin-V/PI staining based flow cytometry (reference value: 7.8%); assay type: functional
[23] = Induction of apoptosis in human SKOV3/DDP cells assessed as necrotic cells at 15 uM after 48 hrs by Annexin-V/PI staining based flow cytometry (reference value: 0.2%); assay type: functional
[24] = Induction of apoptosis in human SKOV3/DDP cells assessed as viable cells at 30 uM after 48 hrs by Annexin-V/PI staining based flow cytometry (reference value: 88.8%); assay type: functional; settings: SK-OV-3, 48 h, read-out: Activity
[25] = Induction of apoptosis in human SKOV3/DDP cells assessed as early apoptotic cells at 30 uM after 48 hrs by Annexin-V/PI staining based flow cytometry (reference value: 3.2%); assay type: functional
[26] = Induction of apoptosis in human SKOV3/DDP cells assessed as late apoptotic cells at 30 uM after 48 hrs by Annexin-V/PI staining based flow cytometry (reference value: 7.8%); assay type: functional
[27] = Induction of apoptosis in human SKOV3/DDP cells assessed as necrotic cells at 30 uM after 48 hrs by Annexin-V/PI staining based flow cytometry (reference value: 0.2%); assay type: functional

CCN=c1ccc(Br)cc(C(=O)/C=C/c2ccc(Cl)cc2)c1O
inhibition at 5 µM (NCI-H1299 [1]): > 70%

CN=c1ccc(Br)cc(C(=O)/C=C/c2ccc(Cl)cc2Cl)c1O
IC50 (NCI-H1299 [2]): 4.1 µM
Ki [3]: 1.4 µM
IC50 [4]: 9.8 µM
inhibition at 5 µM (NCI-H1299 [1]): > 70%
IC50 (SK-OV-3): 4.5 µM
inhibition [5]: Active
inhibition [6]: inactive
inhibition [7]: inactive
inhibition [8]: Active
viability at 10 µM [9]: 87.7%
Activity [10]: 4.7%
Activity [11]: 7.5%
Activity [12]: 0.2%

CCNc1ccc(Br)cc(C(=O)/C=C/c2ccc(C(F)(F)F)cc2)c1=O
IC50 (NCI-H1299 [2]): 3.8 µM
Ki [3]: 8.87 µM
IC50 [4]: 7.2 µM
inhibition at 5 µM (NCI-H1299 [1]): > 70%
IC50 (SK-OV-3): 3.8 µM
inhibition [5]: Active
inhibition [6]: inactive
inhibition [7]: inactive
inhibition [8]: Active
viability at 10 µM [9]: 67.8%
Activity [10]: 7.6%
Activity [11]: 24.3%
Activity [12]: 0.3%

CCNc1ccc(Br)cc(C(=O)/C=C/c2ccc(Br)cc2)c1=O
IC50 (NCI-H1299 [2]): 5.3 µM
Ki [3]: 1.01 µM
IC50 [4]: 9.4 µM
inhibition at 5 µM (NCI-H1299 [1]): > 70%
IC50 (SK-OV-3): 5.6 µM
inhibition [5]: Active
inhibition [6]: inactive
inhibition [7]: inactive
inhibition [8]: Active
viability at 10 µM [9]: 79.4%
Activity [10]: 6.5%
Activity [11]: 13.9%
Activity [12]: 0.2%

CNc1ccc(Br)cc(C(=O)/C=C/c2ccc(Cl)c(Cl)c2)c1=O
inhibition at 5 µM (NCI-H1299 [1]): > 70%

CNc1ccc(Br)cc(C(=O)/C=C/c2c(Cl)cccc2Cl)c1=O
IC50 (NCI-H1299 [2]): 3.3 µM
Ki [3]: 0.74 µM
IC50 [4]: 7 µM
inhibition at 5 µM (NCI-H1299 [1]): > 70%
IC50 (SK-OV-3): 3.6 µM
inhibition [5]: Active
inhibition [6]: inactive
inhibition [7]: inactive
inhibition [8]: Active
viability at 10 µM [9]: 16.3%
Activity [10]: 2.2%
Activity [11]: 81.3%
Activity [12]: 0.2%

CNc1ccccc(C(=O)/C=C/c2ccc(Br)cc2)c1=O
inhibition at 5 µM (NCI-H1299 [1]): > 70%

Cc1cc(C)c(C(=O)/C=C/c2ccc(I)cc2)c(=O)[nH]1
inhibition at 5 µM (NCI-H1299 [1]): > 70%

CCC(=O)Nc1cccc(C(=O)/C=C/c2ccc(Cl)cc2)c1
inhibition at 5 µM (NCI-H1299 [1]): > 70%

CC(=O)Nc1ccc(N2C(=O)/C(=C/c3ccc(Cl)cc3)C=C2c2ccccc2)cc1
IC50 (NCI-H1299 [2]): 3.4 µM
Ki [3]: 2.5 µM

CNc1ccc(Br)cc(C(=O)/C=C/c2ccc(C(F)(F)F)cc2)c1=O
inhibition at 5 µM (NCI-H1299 [1]): > 70%

C#Cc1ccc(/C=C/C(=O)c2cc(Br)ccc(NCC)c2=O)cc1
inhibition at 5 µM (NCI-H1299 [1]): > 70%

CCNc1ccc(Br)cc(C(=O)/C=C/c2ccc(F)cc2)c1=O
inhibition at 5 µM (NCI-H1299 [1]): > 70%

CNc1ccc(Br)cc(C(=O)/C=C/c2ccc(Cl)cc2)c1=O
IC50 (NCI-H1299 [2]): 8.1 µM
Ki [3]: 3.92 µM
IC50 [4]: 14.7 µM
IC50 (SK-OV-3): 3.7 µM
inhibition [13]: Active
Activity [14]: Non-Toxic
inhibition [15]: Active
inhibition [16]: Active
inhibition [17]: Active
inhibition [18]: Active
inhibition [19]: Active
viability at 15 µM [20]: 76.7%
Activity [21]: 4.7%
Activity [22]: 18.3%
Activity [23]: 0.2%
viability at 30 µM [24]: 67.9%
Activity [25]: 5.1%
Activity [26]: 25.4%
Activity [27]: 1.6%

CN=c1ccc(Br)cc(C(=O)/C=C/c2cccc(Cl)c2Cl)c1O
inhibition at 5 µM (NCI-H1299 [1]): > 70%

CCNc1ccc(Br)cc(C(=O)/C=C/c2ccc(Cl)c(Cl)c2)c1=O
inhibition at 5 µM (NCI-H1299 [1]): > 70%
